The source made the active and inactive calls. No cut-off for these calls is given here. Bounds are passed on as bounds.

As a reminder, the IC50 is the concentration needed to halve the response being measured.

The nature of test [1]: Inhibition of soybean 15-lipoxygenase by MBTH-DMAB method. Also noted: species or system Glycine max. A digest of the protocol: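 Test sample in ethanol was preincubated 5 min at room temperature with SLO (stock 4000 units/mL) in 50 mM phosphate, pH 7.0, with an ethanol control. Linoleic acid (Tween 20/KOH) started peroxidation. After 7 min, DMAB (solution A) and then MBTH with hemoglobin at pH 5.0 (solution B) developed colour. After 5 min more, 2% SDS stopped the reaction.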

Test [2] has as its target T1, Polyunsaturated fatty acid lipoxygenase ALOX15 (Homo sapiens, UniProt P16050).
T1 sequence (P16050 whole entry): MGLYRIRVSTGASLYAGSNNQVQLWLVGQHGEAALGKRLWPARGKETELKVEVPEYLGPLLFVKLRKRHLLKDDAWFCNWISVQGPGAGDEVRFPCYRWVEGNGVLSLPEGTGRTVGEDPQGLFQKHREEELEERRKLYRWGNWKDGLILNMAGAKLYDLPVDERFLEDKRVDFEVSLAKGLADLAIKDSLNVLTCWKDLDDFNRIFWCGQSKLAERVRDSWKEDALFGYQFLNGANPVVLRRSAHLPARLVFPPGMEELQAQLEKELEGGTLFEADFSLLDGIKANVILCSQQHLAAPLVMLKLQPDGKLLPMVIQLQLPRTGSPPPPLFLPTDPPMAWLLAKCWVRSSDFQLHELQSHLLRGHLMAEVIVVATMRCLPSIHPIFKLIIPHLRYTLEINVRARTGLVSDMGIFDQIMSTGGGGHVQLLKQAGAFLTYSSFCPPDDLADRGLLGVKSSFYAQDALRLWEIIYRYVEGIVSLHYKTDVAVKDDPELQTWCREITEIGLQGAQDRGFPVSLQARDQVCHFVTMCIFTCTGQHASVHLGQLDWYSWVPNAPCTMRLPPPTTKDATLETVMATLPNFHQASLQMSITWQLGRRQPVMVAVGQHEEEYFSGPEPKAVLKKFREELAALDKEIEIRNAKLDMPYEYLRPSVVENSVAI
The test is described as follows: Inhibition of recombinant human 15-lipoxygenase by MBTH-DMAB method.

Another test deals with Glycine max. Nature of the test: Competitive inhibition of soybean 15-lipoxygenase at 1.25 to 5 uM by Lineweaver-Burk plot. In outline: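 Soybean 15-lipoxygenase activity was read by the MBTH–DMAB end-point method at linoleic acid levels of 25, 50, 100 and 200, plotted as double-reciprocal (Lineweaver–Burk) curves with and without inhibitor.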

For the compound `CC(C)=CCC/C(C)=C/COc1cccc2ccc(=O)oc12`, inhibition in test [1] was half-maximal at 8.1 µM (IC50).

With `CC(C)=CCC/C(C)=C/CC/C(C)=C/COc1ccccc1` [FARNESYL PHENYL ETHER], the IC50 was 2.7 µM in test [1] and greater than 50 µM in test [2].

On to `CC(C)=CCOc1ccc2ccc(=O)oc2c1` [7-PRENYLOXYCOUMARIN], for which half-maximal inhibition in test [1] (IC50) was put at 60.4 µM.

Regarding `CC(C)=CCC/C(C)=C/COc1ccc2oc(=O)ccc2c1`, the IC50 is 9.6 µM in test [1] and 6.8 µM in test [2].

In test [1], `CC(C)=CCC/C(C)=C/CC/C(C)=C/COc1ccc2ccc(=O)oc2c1` [UMBELLIPRENIN] yielded an IC50 of 3.1 µM.

For `CC(C)=CCC/C(C)=C/CC/C(C)=C/COc1cc(=O)oc2ccccc12`, the IC50 in test [1] came out at 3.5 µM.

In test [1], `O=C(O)/C=C/c1ccc(O)c(O)c1` [CAFFEIC ACID] came in with an IC50 of 39.4 µM.

The compound `Cc1nc(N2CCN(C)CC2)nc2c1Nc1ccccc1S2` yielded a half-inhibitory concentration (IC50) in test [1] of 21.2 µM.

Take `CC(C)=CCC/C(C)=C/COc1cc(=O)oc2ccccc12`: the IC50 in test [1] was found to be 5.6 µM; in test [2] it was 42.6 µM.

Compound `CC(C)=CCOc1cccc2oc(=O)ccc12` returned an IC50 in test [1] of 39.8 µM.

Turning to `CC(C)=CCC/C(C)=C/COc1cc2ccccc2oc1=O`, the IC50 is 4.7 µM in test [1] and greater than 100 µM in test [2].

Take `CC(C)=CCC/C(C)=C/CC/C(C)=C/COc1cccc2ccc(=O)oc12`: the concentration for half-maximal inhibition (IC50) in test [1] was determined as 5.8 µM.

For the compound `CC(C)=CCC/C(C)=C/CC/C(C)=C/COc1cccc2oc(=O)ccc12`, the IC50 in test [1] worked out at 0.8 µM; in test [2] it was 3.6 µM.

Take `CC(C)=CCOc1ccc2oc(=O)ccc2c1`: half-maximal inhibition in test [1] (IC50) was put at 69.4 µM.

As for `CC(C)=CCC/C(C)=C/CC/C(C)=C/COc1cc2ccccc2oc1=O`, the results for the IC50 in test [1] and in test [2] were 1.7 µM and greater than 50 µM, respectively. For the same compound, the inhibition entry in the test with Glycine max is “Active”.

Regarding `CC(C)=CCC/C(C)=C/COc1ccc2ccc(=O)oc2c1` [AURAPTENE], half-maximal inhibition in test [1] (IC50) was put at 6.3 µM.

In test [1], `CC(C)=CCOc1cc2ccccc2oc1=O` had an IC50 of 54.4 µM.

In test [1], `CC(C)=CCOc1cc(=O)oc2ccccc12` yielded an IC50 of 43.9 µM.

Consider `CC(C)=CCC/C(C)=C/CC/C(C)=C/COc1ccc2oc(=O)ccc2c1`, for which the IC50 in test [1] was 2.1 µM; in test [2] it was 1.3 µM.

As to `CC(C)=CCOc1cccc2ccc(=O)oc12`, it took 46.5 µM to reach half-maximal inhibition in test [1] (IC50).

On to `CC(C)=CCC/C(C)=C/COc1cccc2oc(=O)ccc12`, for which it took 2.8 µM to reach half-maximal inhibition in test [1] (IC50).

Values taken from ChEMBL document CHEMBL2086242, “Synthesis and SAR studies of mono O-prenylated coumarins as potent 15-lipoxygenase inhibitors” (Eur J Med Chem, 2012).
